Screening data deposited in PubChem BioAssay by several laboratories.
Only some compounds are listed: those with a hit (about 1.2% of all), similar ones and a draw of the others.
TDP2 absorb – TDP2 (human) inhibition, absorbance primary screen. O95551. recombinant TDP2, T5PNP hydrolysis, p-nitrophenol absorbance 415 nm. inhibition, % at 12.8 µM. actives 0.34% (n = 370,000);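 active = inhibition above the mean of all tested compounds plus 3 SD, set per campaign, cut at about 25% in these data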;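 note: 0% = DMSO with enzyme and 100% = buffer with substrate but no TDP2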
Target sequence (O95551 whole entry, looked up): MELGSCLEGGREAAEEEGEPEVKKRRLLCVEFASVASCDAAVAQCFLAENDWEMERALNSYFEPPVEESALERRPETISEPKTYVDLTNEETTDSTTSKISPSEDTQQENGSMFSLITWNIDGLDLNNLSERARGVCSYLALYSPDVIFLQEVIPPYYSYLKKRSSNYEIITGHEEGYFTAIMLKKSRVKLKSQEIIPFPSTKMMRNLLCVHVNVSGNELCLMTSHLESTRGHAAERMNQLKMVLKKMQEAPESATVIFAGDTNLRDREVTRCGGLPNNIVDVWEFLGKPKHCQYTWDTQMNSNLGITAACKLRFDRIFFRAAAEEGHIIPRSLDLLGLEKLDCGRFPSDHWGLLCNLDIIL
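System – recombinant human TDP2 · Amount – 120 nM TDP2 per well · Buffer or medium – Mg2+-containing Tris-HCl buffer, pH 7.5 · Reagent – T5PNP substrate, 5 mM · Dosing – 12.8 µM single point, 1% DMSO · Incubation – 2 h at 37 °C · Measured by – epi absorbance · Read-out basis – percent inhibition · Benchmarks – high control without enzyme, low control DMSO plus TDP2 · Repeats – singlicate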
SUMO HTRF inh – blocks human SUMOylation mediated by UBC9 | HTRF SUMOylation assay, SAE1/SAE2 + UBC9, in vitro | AID 2006 | P63279 | inhibition, % at 35 µM | actives 0.36% (n = 290,000); in the data active = inhibition above about 50%, passing the limit was not always enough
Target sequence (P63279 whole entry, looked up): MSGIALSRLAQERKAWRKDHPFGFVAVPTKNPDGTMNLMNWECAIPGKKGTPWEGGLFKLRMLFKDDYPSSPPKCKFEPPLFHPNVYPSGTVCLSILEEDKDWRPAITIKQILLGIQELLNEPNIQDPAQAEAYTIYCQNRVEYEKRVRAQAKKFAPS
Fh CTSL1 inh – cathepsin L1 inhibition, PFM18AAP counter-screen. recombinant F. hepatica cathepsin L1, Z-Leu-Arg-MCA fluorescence. actives 0.49% (n = 300,000). inhibition, % at 5.96 µM;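 active = inhibition above the mean of all tested compounds plus 3 SD, set per screening campaign, cut at about 17% in these data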;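 note: 0% = plate median of test compound wells and 100% = 1 µM Z-Phe-Ala-diazomethylketone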
NSD2 HMT inh – NSD2 (human) methyltransferase inhibition; O96028; NSD2 peptide methylation, AlphaScreen, 120 min; inhibition, % at 12.5 µM; actives 0.54% (n = 310,000); in the data active = inhibition above about 50%
The depositor's hits bear a star; / = not tested or not shown; + = active, no number.

SMILES | TDP2 absorb | SUMO HTRF inh | Fh CTSL1 inh | NSD2 HMT inh
Cc1ccc(NC(=O)CCl)cc1S(=O)(=O)N1CCCCCC1 | 5 | -3 | 58* | 2
COC(=O)C1CN(S(=O)(=O)c2ccccc2)CCN1S(=O)(=O)c1ccccc1 (configuration not stated) | 6 | -1 | 58* | -1
CC(CN1CCC(O)CC1)c1ccccc1 (configuration not stated) | -17 | 8 | -2 | -1
CC(/C=C/C1(O)C(C)CC(O)CC1(C)C)OC1OC(CO)C(O)C(O)C1O (configuration not stated) | -4 | 3 | 55* | /
COc1ccccc1Oc1c(C)oc2c(CN3CCN(C)CC3)c(O)ccc2c1=O | -3 | 52* | 2 | 0
COc1cc(C(CC(=O)N2CCCC2)c2c(OC)cc(OC)c3ccc(=O)oc23)cc(OC)c1OC (configuration not stated) | 2 | 29 | 37* | /
CCCCc1cc(=O)oc2cc(OCC(=O)N3CCC(C(=O)O)(c4ccccc4)CC3)ccc12 | -1 | 7 | 20* | /
COc1ccc(C(=O)Nc2cc(C(=O)c3ccccc3)c(C)oc2=O)cc1 | 6 | -23 | 18* | 3
Cc1ccc(C(=O)Nc2nccs2)cc1 | -13 | 18 | 3 | -1
CC1=NN(c2ccccc2)C(=O)C1N=Nc1cccc(O)c1 (configuration not stated) | 0 | -3 | -3 | 2
Cc1ccc(C)c(S(=O)(=O)/N=C2\C=C(NS(=O)(=O)c3ccccc3)C(=O)c3ccccc32)c1 | 18 | 48 | 4 | 97*
COC(C[C@H]1O[C@H]1C(=O)[C@H](C)OCc1ccccc1)OC | -5 | / | 76* | /
COc1ccc(-c2nc3ccccc3nc2-c2ccc(OC)c(OC)c2)cc1OC | 19 | 4 | 3 | /
CC(C)CCNC(=O)[C@H](CSCc1ccccc1)N1Cc2ccccc2C1=O | -5 | -6 | 1 | /
O=C1Nc2ccc(Cl)cc2/C1=C/C1CC=CCC1 (configuration not stated) | -8 | -8 | 47* | 3
CC(=O)c1ccc(C2CC(OCCF)=CC(=O)O2)cc1 (configuration not stated) | 6 | / | / | /
COc1ccc(CN(CCC(c2ccccc2)c2ccco2)C(=O)c2ccco2)cc1 (configuration not stated) | 8 | 15 | 23* | 7
O=[N+]([O-])c1cc(Cl)cc(/C=N/NC(=S)Nc2ccc(S(=O)(=O)N3CCOCC3)cc2)c1O | -1 | 95* | -4 | 35
COc1cc(NCCCCCCCN)c2ncccc2c1 | / | 52* | 2 | /
O=C(O)c1cccc2c1C(=O)c1ccccc1-2 | -6 | 23 | -1 | 16
CC1=Nc2ccccc2/C1=C\c1nc(-c2ccccc2)oc1O | 2 | 15 | 17* | 12
N/C(=N\OS(=O)(=O)c1ccccc1)c1ccncc1 | -2 | 13 | 33* | 3
COc1cccc(CN2CCNC(=O)C2CC(=O)NCCCN2CCCC2=O)c1 (configuration not stated) | 3 | / | -6 | 9
COc1ccc(Cl)cc1C(=O)Nc1cccc(-c2ccc3nncn3n2)c1 | 13 | 51* | 1 | 4
c1ccc(Cc2nnc3sc(-c4cccnc4)nn23)cc1 | 6 | 19 | 22* | 11
SMILES | TDP2 absorb | SUMO HTRF inh | Fh CTSL1 inh | NSD2 HMT inh
COC(=O)C1CCc2c(ccc3c2CCCC3)C1=O (configuration not stated) | -10 | / | / | -3
CC(C)CC(NC(=O)OC(C)(C)C)C(=O)NCc1ccccc1 (configuration not stated) | -4 | 17 | 7 | -1
COC(=O)c1ccc(C(=O)OC)c(NC(=O)CN(c2ccccc2)S(=O)(=O)N(C)C)c1 | 1 | -1 | 37* | -1
Cc1ccc(C)c(NC(=O)C[n+]2ccccc2)c1 | -5 | 3 | -1 | -2
O=C(COC(=O)Cc1ccc(S(=O)(=O)N2CCOCC2)s1)Nc1ccccc1Cl | -10 | / | / | 3
COc1cccc(NC(=O)Nc2nnc(-c3ccccc3SCc3ccccc3)s2)c1 | -13 | 55* | 3 | -1
Nc1ncnc(NC2CCS(=O)(=O)C2)c1[N+](=O)[O-] (configuration not stated) | 3 | 9 | 49* | /
CC1(C)OC(=O)C(=Cc2ccc(-c3ccc(Cl)c(C(=O)O)c3)o2)C(=O)O1 | 5 | 16 | -5 | /
O=S(=O)(Nc1cc(Sc2ncn[nH]2)c(O)c2ccccc12)c1ccccc1 | 71* | 92* | / | +
CC(C)CC(NC(=O)c1ccc(Cl)cc1)C(=O)OCC(=O)c1ccc2c(c1)NC(=O)CO2 (configuration not stated) | 9 | 30 | 25* | -2
CCC(=O)N(CCC(c1ccccc1)c1ccco1)Cc1cccs1 (configuration not stated) | -22 | -7 | 38* | 0
C=C(C)C1CC=C(C)/C(=N\NC(=O)CNc2cccc3ccccc23)C1 (configuration not stated) | 0 | 45 | 0 | 8
Cc1cc(C)c2c(CN(C)Cc3ccccc3)cc(=O)oc2c1 | -4 | / | / | /
Cc1cc(C(=O)OCC(=O)NC2CCCC2)c2ccccc2n1 | -1 | / | / | -1
Cn1c2ccccc2c2cnn(CC(=O)Nc3ccc(Cl)cc3)c(=O)c21 | 6 | 52* | 4 | 2
COc1ccc(S(=O)(=O)N(C(=O)c2ccco2)c2cc3sc(=O)oc3c3ccccc23)cc1 | 6 | 20 | 0 | 9
C[C@H]1C(C(=O)N(C)C2CCCCC2)=Cc2c(n(-c3ccc(F)cc3)c(=O)n2CCCOc2ccccc2)C=C1c1ccccc1 | -4 | / | / | /
O=C(/C=C/c1ccccc1Cl)NC1CCS(=O)(=O)C1 (configuration not stated) | 5 | 11 | 42* | /
CCc1nc2ccc(C(=O)N3CCC(C(N)=O)CC3)cc2nc1CC | / | / | / | -2
NC(=O)CSc1nc2scc(-c3ccco3)c2c(=O)n1-c1ccccc1 | -3 | 26 | 28* | /
COC(=O)[C@H](CC(C)C)N(CCc1cn(Cc2ccccc2)nn1)S(=O)(=O)c1ccccc1Br | 0 | / | / | /
O=C(COC(=O)c1c2c(nc3ccccc13)/C(=C/c1ccco1)CC2)NC1CCCC1 | 0 | 71* | / | 1
C#CCOCCOCCOCCNc1nc(N2CCN(C(=O)[C@H]([C@@H](C)CC)n3cc([C@@H](N)CC(C)C)nn3)CC2)nc(N2CCN(C(=O)[C@H]([C@@H](C)CC)n3cc([C@@H](N)CC(C)C)nn3)CC2)n1 | -3 | -13 | 25* | /
Cc1ccccc1CN1CC2=C(CCN(Cc3ccccc3)C2=O)N2CCN=C12 | -2 | / | / | 1
Cc1cccc(/N=C/c2nc(-c3ccccc3Br)oc2O)n1 | 6 | 18 | 67* | 1
